# “And” between values parts separate entries of the source, which are not always exact repeats. Identical values can stand only once.
# Tests used:
# Rho-MatB [1] = target: T1, Rho-MatB (Rhodopseudomonas palustris, UniProt Q6ND88, C106A/K488A/Q457C/R286C); assay: ATP titration of Rho-MatB in the presence of other nucleotides; assay type: binding; settings: for fluorescence ratio of ATP titration: 1 μM Rho-MatB titrated with ATP in presence of 100 μM of the named nucleotide
# T1 sequence (Q6ND88 1-503 C106A/R286C/Q457C/K488A): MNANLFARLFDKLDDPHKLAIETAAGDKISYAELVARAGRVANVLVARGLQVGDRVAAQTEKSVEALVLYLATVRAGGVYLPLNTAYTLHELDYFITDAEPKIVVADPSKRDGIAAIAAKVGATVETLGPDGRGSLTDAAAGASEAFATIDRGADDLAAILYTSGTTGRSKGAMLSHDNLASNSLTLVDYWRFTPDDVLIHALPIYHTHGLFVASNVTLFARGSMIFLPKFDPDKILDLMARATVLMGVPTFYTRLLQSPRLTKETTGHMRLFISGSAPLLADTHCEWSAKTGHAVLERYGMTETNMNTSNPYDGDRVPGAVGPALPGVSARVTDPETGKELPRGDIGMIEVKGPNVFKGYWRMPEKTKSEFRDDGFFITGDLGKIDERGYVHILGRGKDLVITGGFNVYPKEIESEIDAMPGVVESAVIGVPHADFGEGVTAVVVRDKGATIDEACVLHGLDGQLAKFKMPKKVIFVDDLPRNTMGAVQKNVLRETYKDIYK
# Procedure, shortened: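 ATP was titrated into 1 μM labelled sensor, alone or with 100 μM ADP, dATP, ATPγS or AMP-PNP. Buffer was Hepes pH 7.0 / NaCl / MgCl2 / BSA, with excitation at 553 nm and emission at 571 nm. Dilution-corrected data were fitted to a quadratic binding equation to give the apparent Kd for ATP and the fluorescence ratio.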
# Rho-MatB [2] = target: T1, Rho-MatB; assay: Fluorescence of Rho-MatB with various ligands; assay type: binding; settings: in words
# Rho-MatB [3] = target: T1, Rho-MatB; assay: Fluorescence titration of nucleotides to Rho-MatB; assay type: binding
# ATeam = ATeam biosensor; cited from earlier work
# RpMatB K488A = settings: read-out: Kd for ATP; unlabeled RpMatB K488A; cited from earlier work
# Rho-MatB [4] = target: T1, Rho-MatB; assay: Stopped-flow association and dissociation kinetics of Rho-MatB and ATP; assay type: binding; settings: 25 °C
# Procedure, shortened: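 Stopped-flow fluorescence at 25 °C in Hepes pH 7.0, NaCl, MgCl2, BSA buffer. In one format, a range of sensor concentrations in 10-fold excess over ATP gave single-exponential traces, with at least three traces averaged at 1.3 and 2.5 μM. In the other, 0.25 μM sensor was mixed with excess ATP, giving biphasic traces. kobs (fast phase) was plotted against the excess reactant; linear-regression slope gave association and intercept gave dissociation.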
# pyruvate kinase = pyruvate kinase (Oryctolagus cuniculus, UniProt P11974); assay: Steady-state ATP production by pyruvate kinase monitored by Rho-MatB; assay type: biochemical, rabbit
# Chain of pyruvate kinase (P11974 whole entry): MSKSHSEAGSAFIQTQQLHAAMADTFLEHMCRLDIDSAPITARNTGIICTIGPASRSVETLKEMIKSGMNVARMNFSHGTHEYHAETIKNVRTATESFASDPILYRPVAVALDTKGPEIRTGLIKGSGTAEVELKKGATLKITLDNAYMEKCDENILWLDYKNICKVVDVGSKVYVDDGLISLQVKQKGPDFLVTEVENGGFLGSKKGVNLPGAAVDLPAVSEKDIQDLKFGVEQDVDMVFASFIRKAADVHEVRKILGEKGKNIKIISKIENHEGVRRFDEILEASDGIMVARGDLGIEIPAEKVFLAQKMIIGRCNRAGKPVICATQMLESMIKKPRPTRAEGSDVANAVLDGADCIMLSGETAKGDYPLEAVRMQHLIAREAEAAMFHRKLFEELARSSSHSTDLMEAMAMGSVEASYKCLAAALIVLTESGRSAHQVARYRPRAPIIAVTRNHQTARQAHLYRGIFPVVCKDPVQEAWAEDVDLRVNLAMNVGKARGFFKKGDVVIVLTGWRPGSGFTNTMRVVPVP
# [5] = 0.25 μM Rho-MatB, ATP in large excess
# [6] = Rho-MatB in 10-fold excess over ATP
smiles,measurement,setting,value
"Nc1ncnc2c1ncn2[C@@H]1O[C@H](COP(=O)(O)OP(=O)(O)NP(=O)(O)O)[C@@H](O)[C@H]1O [AMP-PNP, adenosine 5′-(β,γ-imido)triphosphate]",fluorescence ratio of ATP titration,Rho-MatB [1],2.4
Nc1ncnc2c1ncn2[C@@H]1O[C@H](COP(=O)(O)O)[C@@H](O)[C@H]1O [AMP],effect on the fluorescence of Rho-MatB,Rho-MatB [2],did not significantly affect the fluorescence
"Nc1ncnc2c1ncn2[C@@H]1O[C@H](CO[P@](=O)(O)O[P@](=O)(O)O[P@@](=O)(O)S)[C@@H](O)[C@H]1O [ATPγS, adenosine 5′-(γ-thio)triphosphate]",Kd,Rho-MatB [3],16.2 ± 0.8 µM
same,fluorescence ratio of ATP titration,Rho-MatB [1],1.9
same,increase of apparent Kd for ATP,Rho-MatB [1]; fixed concentration of the named nucleotide,~5 fold
CC(C)(COP(=O)(O)OP(=O)(O)OC[C@H]1O[C@@H](n2cnc3c(N)ncnc32)[C@H](O)[C@@H]1OP(=O)(O)O)[C@@H](O)C(=O)NCCC(=O)NCCS [coenzyme A],effect on the MgATP-induced fluorescence increase,Rho-MatB [2],did not inhibit
same,effect on the fluorescence of Rho-MatB,Rho-MatB [2],no effect
Nc1ncnc2c1ncn2[C@H]1C[C@H](O)[C@@H](COP(=O)(O)OP(=O)(O)OP(=O)(O)O)O1 [dATP],fluorescence ratio of ATP titration,Rho-MatB [1],2.3
Nc1nc2c(ncn2[C@@H]2O[C@H](COP(=O)(O)OP(=O)(O)OP(=O)(O)O)[C@@H](O)[C@H]2O)c(=O)[nH]1 [GTP],effect on the fluorescence of Rho-MatB,Rho-MatB [2],did not significantly affect the fluorescence
Nc1nc2c(ncn2[C@@H]2O[C@H](COP(=O)(O)OP(=O)(O)O)[C@@H](O)[C@H]2O)c(=O)[nH]1 [GDP],effect on the fluorescence of Rho-MatB,Rho-MatB [2],did not significantly affect the fluorescence
Nc1ncnc2c1ncn2[C@@H]1O[C@H](COP(=O)(O)OP(=O)(O)O)[C@@H](O)[C@H]1O [ADP],fluorescence ratio of ATP titration,Rho-MatB [1],3.0
O=C(O)CC(=O)O [malonate],effect on the MgATP-induced fluorescence increase,Rho-MatB [2],did not inhibit
same,effect on the fluorescence of Rho-MatB,Rho-MatB [2],no effect
Nc1ncnc2c1ncn2[C@@H]1O[C@H](COP(=O)(O)OP(=O)(O)OP(=O)(O)O)[C@@H](O)[C@H]1O [ATP],higher affinity for ATP than ADP,Rho-MatB [3]; Rho-MatB,67 fold
same,increase in fluorescence intensity on ATP binding,"Rho-MatB [3]; excitation 553 nm, emission 575 nm, 1 μM Rho-MatB",3.7 fold
same,higher affinity for ATP than ADP,ATeam,30 fold
same,Kd,RpMatB K488A,0.31 µM
same,association rate constant (fast phase),Rho-MatB [4]; [5],1.83 ± 0.02 μM^–1 s^–1 and 1.8 μM^–1 s^–1
same,"intercept (dissociation rate constant, fast phase)",Rho-MatB [4]; [5],8.15 ± 0.17 s^–1 and 8.2 s^–1
same,association rate constant,Rho-MatB [4]; [6],0.72 μM^–1 s^–1
same,intercept (dissociation rate constant),Rho-MatB [4]; [6],8.0 s^–1 and 7.95 ± 0.18 s^–1
C=C(OP(=O)(O)O)C(=O)O [phosphoenolpyruvate],average specific activity,pyruvate kinase,0.76 μM s^–1 U^–1 mL and 0.76 ± 0.02 μM s^–1 U^–1 mL
same,average Vmax,pyruvate kinase; n = 5,0.0190 ± 0.0004 μM s^–1
